From ChEMBL document CHEMBL2375262, “Thiazolidin-4-one and thiazinan-4-one derivatives analogous to rosiglitazone as potential antihyperglycemic and antidyslipidemic agents” (2013)

Experiments:
Assay type in all cases: functional
Mus musculus [1] = assay: Antihyperglycemic activity in db/db mouse assessed as inhibition of post prandial blood glucose level at 30 mg/kg, po qd administered 15 days by OGTT relative to vehicle-treated control; conditions: 360 h
Procedure, shortened: (§1)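 Male db/db mice, 10-12 weeks, >40 g, with blood glucose 180-300 mg/dl; six per group. Dosed orally once daily in 1% gum acacia on days 1-15, with vehicle controls. Blood glucose was read daily. OGTT on days 10 and 15 after an overnight fast: glucose at -30, 0, 30, 60, 90 and 120 min around an oral 3.0 g/kg glucose load. Activity was taken from AUC versus control; Dunnett's test.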

Mus musculus [2] = assay: Antihyperglycemic activity in db/db mouse assessed as inhibition of post prandial blood glucose level at 30 mg/kg, po qd administered 15 days measured on day 10 by OGTT relative to vehicle-treated control; procedure, shortened: as §1
Mus musculus [3] = assay: Antidyslipidemic activity in db/db mouse assessed as decrease in plasma total cholesterol level at 30 mg/kg, po qd administered 15 days measured on day 16 […] relative to vehicle-treated control; design: scale not given: the % may be the effect or the level left
Procedure, shortened: (§2)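 Male db/db mice, 10-12 weeks old, over 40 g. After a 3-day vehicle run-in, animals with blood glucose 180-300 mg/dl were placed in groups of six and gavaged once daily on days 1-15 with a suspension in 1% gum acacia. Controls received vehicle. Terminal retro-orbital plasma was assayed for triglycerides, total and HDL-cholesterol with colorimetric kits. Dunnett's test was used.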

Mus musculus [4] = assay: Antihyperglycemic activity in db/db mouse assessed as reduction of blood glucose level at 30 mg/kg, po qd measured daily for 15 days relative to vehicle-treated control; design: scale not given: the % may be the effect or the level left; procedure, shortened: as §1
L6 [5] = assay: Antihyperglycemic activity in rat L6 cells assessed as increase in 2-deoxy-[3H]-D-glucose uptake at 10 uM after 18 hrs by liquid scintillation counting analysis relative to control
Procedure, shortened: (§3)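 L6 myoblasts were differentiated to myotubes in DMEM with 2% FBS, then treated for 18 h. After washes, cells took up 3 µCi 2-deoxy-[3H]D-glucose plus 20 µM unlabelled 2-deoxyglucose in HEPES-buffered saline for 15 min. Cells were lysed in 0.1 N NaOH and counted by scintillation; results are % increase over control.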

Mus musculus [6] = assay: Antidyslipidemic activity in db/db mouse assessed as increase in plasma HDL-cholesterol level at 30 mg/kg, po qd administered 15 days […] relative to vehicle-treated control
Mus musculus [7] = assay: Antidyslipidemic activity in db/db mouse assessed as decrease in plasma triglycerides level at 30 mg/kg, po qd administered 15 days measured on day 16 by ELISA relative to vehicle-treated control; design: scale not given: the % may be the effect or the level left; conditions: in the assay text read “by colorimetric assay” for “by ELISA”; procedure, shortened: as §2
Mus musculus [8] = assay: Insulin resistance reversal activity in db/db mouse assessed as decrease in plasma insulin level at 30 mg/kg, po qd administered 15 days measured on day 16 by ELISA relative to vehicle-treated control; design: scale not given: the % may be the effect or the level left
Procedure, shortened: (§4)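 db/db males, 10-12 weeks, >40 g, baseline glucose 180-300 mg/dl, n=6 per group. Oral suspension in 1% gum acacia given once daily for days 1-15; vehicle controls. At study end, retro-orbital plasma insulin was measured by ELISA. Groups were compared by Dunnett's test.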

3T3-L1 = assay: Induction of adipogenesis in mouse 3T3L1 cells assessed as accumulation of lipid droplets at 10 uM measured on day 9 by Oil Red O staining method relative to control
Procedure, shortened: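 3T3-L1 preadipocytes, 2 days post-confluence, were induced with 0.5 mM IBMX, 0.25 µM dexamethasone and insulin in DMEM/10% FBS with compound present. After 3 days, medium changed to insulin alone, then to DMEM/10% FBS. On day 9, lipid droplets were stained with 0.36% Oil Red O in 60% isopropanol for 30 min and examined by microscope.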

Mus musculus [9] = assay: Antidyslipidemic activity in db/db mouse assessed as decrease in plasma total cholesterol level at 100 mg/kg, po qd administered 15 days […] relative to vehicle-treated control; design: scale not given: the % may be the effect or the level left
Mus musculus [10] = assay: Insulin resistance reversal activity in db/db mouse assessed as decrease in plasma insulin level at 100 mg/kg, po qd administered 15 days measured on day 16 by ELISA relative to vehicle-treated control; design: scale not given: the % may be the effect or the level left; procedure, shortened: as §4
Mus musculus [11] = assay: Antihyperglycemic activity in db/db mouse assessed as inhibition of post prandial blood glucose level at 100 mg/kg, po qd administered 15 days by OGTT relative to vehicle-treated control; conditions: 360 h; procedure, shortened: as §1
Mus musculus [12] = assay: Antidyslipidemic activity in db/db mouse assessed as decrease in plasma triglycerides level at 100 mg/kg, po qd administered 15 days […] relative to vehicle-treated control; design: scale not given: the % may be the effect or the level left
Mus musculus [13] = assay: Antihyperglycemic activity in db/db mouse assessed as reduction of blood glucose level at 100 mg/kg, po qd measured daily for 15 days relative to vehicle-treated control; design: scale not given: the % may be the effect or the level left; procedure, shortened: as §1
Mus musculus [14] = assay: Antidyslipidemic activity in db/db mouse assessed as increase in plasma HDL-cholesterol level at 100 mg/kg, po qd administered 15 days […] relative to vehicle-treated control
Mus musculus [15] = assay: Antihyperglycemic activity in db/db mouse assessed as inhibition of post prandial blood glucose level at 100 mg/kg, po qd administered 15 days measured on day 10 by OGTT relative to vehicle-treated control; procedure, shortened: as §1
L6 [16] = assay: Antihyperglycemic activity in rat L6 cells assessed as increase in 2-deoxy-[3H]-D-glucose uptake at 50 uM after 18 hrs by liquid scintillation counting analysis relative to control; procedure, shortened: as §3

| SMILES | inhibition in vivo at 30 mg/kg (Mus musculus [1]) | inhibition in vivo at 30 mg/kg (Mus musculus [2]) | Activity (Mus musculus [3]) | Activity (Mus musculus [4]) | Activity (L6 [5]) | Activity (Mus musculus [6]) | Activity (Mus musculus [7]) | Activity (Mus musculus [8]) | Activity (3T3-L1) | Activity (Mus musculus [9]) | Activity (Mus musculus [10]) | inhibition in vivo at 100 mg/kg (Mus musculus [11]) | Activity (Mus musculus [12]) | Activity (Mus musculus [13]) | Activity (Mus musculus [14]) | inhibition in vivo at 100 mg/kg (Mus musculus [15]) | Activity (L6 [16]) |
| --- | --- | --- | --- | --- | --- | --- | --- | --- | --- | --- | --- | --- | --- | --- | --- | --- | --- |
| CN(CCOc1ccc(C2NC(=O)CCS2)cc1)c1ccccn1 (configuration not stated) | -44.9% | -40.8% | 15.1% | 30.4% | 53.5% | 1.46% | 13.2% | 28.8% |  |  |  |  |  |  |  |  |  |
| CN(CCOc1ccc(C2SCCC(=O)N2C2CC2)cc1)c1ccccn1 (configuration not stated) | -27.9% | -20.4% | 29.5% | 22.4% | 69.5% | 3.38% | 29.9% | 26.6% |  |  |  |  |  |  |  |  |  |
| CC(C)N1C(=O)CCSC1c1ccc(OCCN(C)c2ccccn2)cc1 (configuration not stated) |  |  |  |  | 14.8% |  |  |  |  |  |  |  |  |  |  |  |  |
| CCCCN1C(=O)CCSC1c1ccc(OCCN(C)c2ccccn2)cc1 (configuration not stated) |  |  |  |  | 35.4% |  |  |  |  |  |  |  |  |  |  |  |  |
| CN(CCOc1ccc(C2SCCC(=O)N2Cc2ccccc2)cc1)c1ccccn1 (configuration not stated) | -42.6% | -29.4% | 9.88% | 19.1% | 33% | 6.47% | 25.6% | 21.5% |  |  |  |  |  |  |  |  |  |
| CCCCN1C(=O)C[S+]([O-])C1c1ccc(OCCN(C)c2ccccn2)cc1 (configuration not stated) | -27.2% | -12.9% | 10.8% | 25.9% |  | 39.6% | 19.2% | 24.6% |  |  |  |  |  |  |  |  |  |
| CN(CCOc1ccc(C2N(Cc3ccccc3)C(=O)C[S+]2[O-])cc1)c1ccccn1 (configuration not stated) | -20.2% | -6.4% |  | 22.1% | 45.5% | 20% | 18.4% | 20.4% |  |  |  |  |  |  |  |  |  |
| CCCCN1C(=O)CS(=O)(=O)C1c1ccc(OCCN(C)c2ccccn2)cc1 (configuration not stated) |  |  | 7.2% | 30.2% | 51.3% | 25.7% | 14.7% | 28.8% |  |  |  |  |  |  |  |  |  |
| CN(CCOc1ccc(C2SCC(=O)N2C2CC2)cc1)c1ccccn1 (configuration not stated) | -40.9% | -26.6% | 12.6% | 25.6% | 67.2% | 8.8% | 15.6% | 31.8% | 3.87% |  |  |  |  |  |  |  |  |
| CCCCN1C(=O)CSC1c1ccc(OCCN(C)c2ccccn2)cc1 (configuration not stated) | -25.4% | -20.2% | 4.8% | 22.1% |  | 10.1% | 31.8% | 17.6% |  |  |  |  |  |  |  |  |  |
| CN(CCOc1ccc(C2SCC(=O)N2Cc2ccccc2)cc1)c1ccccn1 (configuration not stated) | -16.4% | -4.3% | 10.2% | 15.4% |  | 22.2% | 9.83% | 22.4% |  |  |  |  |  |  |  |  |  |
| CN(CCOc1ccc(C2NC(=O)CS2)cc1)c1ccccn1 (configuration not stated) | -36.6% | -25.9% | 19.3% | 18.5% | 51.9% |  | 14% | 27.4% | 5.53% |  |  |  |  |  |  |  |  |
| CN(C)C(=N)NC(=N)N [METFORMIN] |  |  |  |  |  |  |  |  |  | 14.6% | 37% | 29.7% | 12.1% | 23.7% | 6.8% | 29.1% |  |
| CN(CCOc1ccc(CC2SC(=O)NC2=O)cc1)c1ccccn1 (configuration not stated) [ROSIGLITAZONE] | -40.7% | -33.3% | 26.4% | 53.7% |  |  | 32.5% | 44.8% | 24% |  |  |  |  |  |  |  | 61.6% |
